Experimental data published in ChEMBL document CHEMBL2331340, “Novel antitumor indolizino[6,7-b]indoles with multiple modes of action: DNA cross-linking and topoisomerase I and II inhibition” (J Med Chem, 2013).
Active and inactive are the calls of the source. No cut-off for these calls is given here.

What was measured:
CCRF-CEM = experiment: Cytotoxicity against human CCRF-CEM cells after 72 hrs by XTT assay; format: functional, cell-based
Procedure, shortened: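 CCRF-CEM T-ALL cells incubated with compound for 72 h. XTT with phenazine methosulfate then added for 6 h at 37 °C, absorbance read at 450 and 630 nm. IC50 from six or seven concentrations by median-effect analysis; mean ± STDEV, n = 3.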

[1] = Cytotoxicity against human H460 cells after 72 hrs by Alamar blue assay; format: functional, cell-based; conditions: NCI-H460, 72 h
Procedure, shortened: (§1)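 Cells exposed to compound for 72 h, then Alamar blue added with a further 10−12 h at 37 °C and a spectrophotometric read. IC50 from six or seven concentrations by median-effect analysis; mean ± STDEV, n = 3. CL141T is a line derived from a patient lung tumor passaged as a SCID mouse xenograft.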

[2] = Cytotoxicity against human CL141T cells after 72 hrs by Alamar blue assay; format: functional, cell-based; procedure, shortened: as §1
[3] = Cytotoxicity against human OECM1 cells after 72 hrs by Alamar blue assay; format: functional, cell-based; conditions: OECM1, 72 h; procedure, shortened: as §1
HCT-116 = experiment: Cytotoxicity against human HCT116 cells after 72 hrs by Alamar blue assay; format: functional, cell-based; conditions: HCT-116, 72 h; procedure, shortened: as §1
PC-3 = experiment: Cytotoxicity against human PC3 cells after 72 hrs by Alamar blue assay; format: functional, cell-based; conditions: PC-3, 72 h; procedure, shortened: as §1
MX1 = experiment: Cytotoxicity against human MX1 cells after 72 hrs by SRB assay; format: functional, cell-based; conditions: MX1, 72 h
[4] = Cytotoxicity against human KB-VIN10 cells after 72 hrs by Alamar blue assay; conditions: KB-VIN10, 72 h
KB = experiment: Cytotoxicity against human KB cells after 72 hrs by Alamar blue assay
[5] = Resistance factor, ratio of IC50 for human KB-VIN10 cells to IC50 for human KB cells; format: functional
HT-29 = experiment: Cytotoxicity against human HT-29 cells after 72 hrs by Alamar blue assay; format: functional, cell-based; conditions: HT-29, 72 h; procedure, shortened: as §1
A549 = experiment: Cytotoxicity against human A549 cells after 72 hrs by Alamar blue assay; format: functional, cell-based; conditions: A549, 72 h; procedure, shortened: as §1
Escherichia coli = experiment: Induction of Escherichia coli pEGFP-N1 DNA interstrand cross-linking at 1 to 10 uM after 2 hrs by alkaline agarose gel shift assay
Procedure, shortened: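 Plasmid pEGFP-N1 DNA (1500 ng) incubated with compound at 1, 5 and 10 μM in 3 mM NaCl/1 mM sodium phosphate pH 7.4/1 mM EDTA, 2 h at 37 °C. DNA then BamHI-linearized, EtOH-precipitated, denatured in 0.5 N NaOH/10 mM EDTA, run on 0.8% alkaline agarose at 4 °C (18 V, 22 h), stained with ethidium bromide.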

[6] = Cytotoxicity against human MES-SA cells after 72 hrs by Presto Blue assay; format: functional, cell-based
Procedure, shortened: (§2)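 MES-SA and doxorubicin-resistant MES-SA/dx5 cells exposed for 72 h, then PrestoBlue added for 3 h at 37 °C, absorbance read at 570 and 600 nm. IC50 by median-effect analysis of six or seven concentrations; mean ± STDEV of three to six independent experiments.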

[7] = Cytotoxicity against human MES-SA/Dx5 cells after 72 hrs by Presto Blue assay; format: functional, cell-based; conditions: MES-SA/Dx5, 72 h; procedure, shortened: as §2
MES-SA = experiment: Resistance factor, ratio of IC50 for human MES-SA/Dx5 cells to IC50 for human MES-SA cells; format: functional
[8] = Cytotoxicity against human HEL299 cells; format: cell-based; conditions: HEL 299

Row | SMILES | IC50 (CCRF-CEM) [µM] | IC50 [2] [µM] | IC50 [3] [µM] | IC50 (HCT-116) [µM] | IC50 (PC-3) [µM] | further results
1 | COc1cc(-c2c(CO)c(CO)c3n2Cc2c(c4ccccc4n2C)C3)cc(OC)c1OC | 4.45 |  |  |  |  | 
2 | Cn1c2c(c3ccccc31)Cc1c(CO)c(CO)c(-c3ccc(F)cc3)n1C2 | 1.46 |  |  |  |  | 
3 | Cn1c2c(c3ccccc31)Cc1c(CO)c(CO)c(-c3ccccc3)n1C2 | 1.17 |  |  |  |  | 
4 | COc1ccc(-c2c(COC(=O)NC(C)C)c(COC(=O)NC(C)C)c3n2Cc2c(c4ccccc4n2C)C3)cc1 | 0.12 | 4 | 4.17 | 5.93 | 6.84 | IC50 [1]: 9.52 µM
5 | CCNC(=O)OCc1c(COC(=O)NCC)c(-c2ccc(Cl)cc2)n2c1Cc1c(n(C)c3ccccc13)C2 | 0.35 | 7.88 | 9.01 | 1.17 | 4.95 | IC50 (MX1): 1.83 µM
6 | COc1ccc(-c2c(COC(=O)NC(C)C)c(COC(=O)NC(C)C)c3n2Cc2c(c4ccccc4n2C)C3)cc1OC | 0.3 |  |  |  |  | 
7 | Cc1c(COC(=O)NC(C)C)c(COC(=O)NC(C)C)c2n1Cc1c(c3ccccc3n1Cc1ccccc1)C2 | 0.1 | 4.66 | 4.2 | 3.92 | 4.18 | IC50 [1]: 7.26 µM
8 | CC[C@]1(O)C[C@H]2CN(CCc3c([nH]c4ccccc34)[C@@](C(=O)OC)(c3cc4c(cc3OC)N(C=O)[C@H]3[C@@](O)(C(=O)OC)[C@H](OC(C)=O)[C@]5(CC)C=CCN6CC[C@]43[C@@H]65)C2)C1 [VINCRISTINE] |  |  |  |  |  | IC50 [4]: 0.303 µM; IC50 (KB): 0.00211 µM; Ratio IC50 [5]: 143.7
9 | CCNC(=O)OCc1c(COC(=O)NCC)c(-c2ccc(F)c(F)c2)n2c1Cc1c(n(C)c3ccccc13)C2 | 0.13 | 9.61 | 14.4 |  | 6.76 | IC50 [1]: 18.9 µM
10 | CCNC(=O)OCc1c(COC(=O)NCC)c2n(c1CC)Cc1c(c3ccccc3n1C)C2 | 0.16 | 2.85 | 3.9 | 1.8 | 5 | 
11 | CCNC(=O)OCc1c(COC(=O)NCC)c(-c2ccc(OC)c(OC)c2)n2c1Cc1c(n(C)c3ccccc13)C2 | 0.3 | 11.2 | 5.29 |  | 8.03 | 
12 | CCNC(=O)OCc1c(COC(=O)NCC)c(-c2ccc(F)cc2)n2c1Cc1c(n(C)c3ccccc13)C2 | 0.39 | 12.4 | 8.6 |  | 14.6 | 
13 | CCn1c2c(c3ccccc31)Cc1c(COC(=O)NC(C)C)c(COC(=O)NC(C)C)c(C)n1C2 | 0.14 | 1.88 | 2.27 | 2.2 | 3.28 | IC50 (HT-29): 6.36 µM; IC50 (A549): 2.64 µM
14 | CC(C)NC(=O)OCc1c(COC(=O)NC(C)C)c(-c2ccc(F)c(Cl)c2)n2c1Cc1c(n(C)c3ccccc13)C2 | 1.91 |  |  |  |  | 
15 | CCc1c(COC(=O)NC(C)C)c(COC(=O)NC(C)C)c2n1Cc1c(c3ccccc3n1C)C2 | 0.16 | 2.66 | 2.02 | 2.22 | 2.1 | 
16 | CC(C)NC(=O)OCc1c(COC(=O)NC(C)C)c(-c2ccc(F)c(F)c2)n2c1Cc1c(n(C)c3ccccc13)C2 | 0.44 | 18.3 | 15.2 |  | 34.2 | 
17 | Cc1c(CO)c(CO)c2n1Cc1c(c3ccccc3n1Cc1ccccc1)C2 | 0.29 | 2.76 | 4.17 |  | 4.52 | 

Row | SMILES | IC50 (CCRF-CEM) [µM] | IC50 [2] [µM] | IC50 [3] [µM] | IC50 (HCT-116) [µM] | IC50 (PC-3) [µM] | further results
18 | COc1cc(-c2c(COC(=O)NC(C)C)c(COC(=O)NC(C)C)c3n2Cc2c(c4ccccc4n2C)C3)cc(OC)c1OC | 0.95 |  |  |  |  | 
19 | Cn1c2c(c3ccccc31)Cc1c(CO)c(CO)c(-c3ccc(F)c(F)c3)n1C2 | 7.94 |  |  |  |  | 
20 | CC(C)NC(=O)OCc1c(COC(=O)NC(C)C)c(-c2ccc(Cl)cc2)n2c1Cc1c(n(C)c3ccccc13)C2 | 0.44 | 14 | 12.7 | 9.28 | 13.1 | IC50 (MX1): 12.4 µM
21 | CCNC(=O)OCc1c(COC(=O)NCC)c(-c2ccc(OC)cc2)n2c1Cc1c(n(C)c3ccccc13)C2 | 0.1 | 8.13 | 6.15 | 7.1 | 8.3 | 
22 | CCNC(=O)OCc1c(COC(=O)NCC)c2n(c1C)Cc1c(c3ccccc3n1CC)C2 | 0.14 | 1.4 | 4.9 | 3.22 | 4.61 | IC50 [1]: 5.14 µM; Activity (Escherichia coli): Active
23 | CC(C)NC(=O)OCc1c(COC(=O)NC(C)C)c(-c2ccccc2)n2c1Cc1c(n(C)c3ccccc13)C2 | 0.13 | 9.6 | 4.87 |  | 7.84 | IC50 [1]: 4.72 µM
24 | COc1ccc(-c2c(CO)c(CO)c3n2Cc2c(c4ccccc4n2C)C3)cc1OC | 0.96 | 33.1 | 37.2 |  | 37.9 | 
25 | COc1cccc2c1C(=O)c1c(O)c3c(c(O)c1C2=O)C[C@@](O)(C(=O)CO)C[C@@H]3O[C@H]1C[C@H](N)[C@H](O)[C@H](C)O1 [DOXORUBICIN] |  |  |  |  |  | IC50 [6]: 0.038 µM; IC50 [7]: 2.3 µM; Ratio IC50 (MES-SA): 60.52
26 | Cc1c(COC(=O)NC(C)C)c(COC(=O)NC(C)C)c2n1Cc1c(c3ccccc3n1C)C2 | 0.03 | 2.43 | 1.45 | 1.26 | 3.03 | IC50 (HT-29): 10.8 µM; IC50 (A549): 3.81 µM; IC50 (MX1): 0.25 µM
27 | CCNC(=O)OCc1c(COC(=O)NCC)c(-c2ccc(F)c(Cl)c2)n2c1Cc1c(n(C)c3ccccc13)C2 | 1.8 |  |  |  |  | 
28 | Cn1c2c(c3ccccc31)Cc1c(CO)c(CO)c(-c3ccc(F)c(Cl)c3)n1C2 | 14.4 |  |  |  |  | 
29 | Cn1c2c(c3ccccc31)Cc1c(CO)c(CO)c(-c3ccc(Cl)cc3)n1C2 | 4.58 | 23.8 | 17.2 | 17.5 | 12.9 | IC50 (MX1): 11.3 µM
30 | CCc1c(CO)c(CO)c2n1Cc1c(c3ccccc3n1C)C2 | 0.2 | 1.32 | 2.11 |  | 3.32 | IC50 [4]: 1.56 µM; IC50 [6]: 0.77 µM; IC50 [7]: 0.47 µM; IC50 (HT-29): 8.56 µM; IC50 (KB): 1.97 µM; IC50 [8]: 4.24 µM; IC50 (A549): 3.15 µM; Ratio IC50 (MES-SA): 0.61; Ratio IC50 [5]: 0.79
31 | CCNC(=O)OCc1c(COC(=O)NCC)c2n(c1C)Cc1c(c3ccccc3n1Cc1ccccc1)C2 | 0.14 |  | 5.42 | 3.84 | 5.05 | IC50 [1]: 8.31 µM
32 | CCNC(=O)OCc1c(COC(=O)NCC)c(-c2cc(OC)c(OC)c(OC)c2)n2c1Cc1c(n(C)c3ccccc13)C2 | 0.62 |  |  |  |  | 
33 | CCNC(=O)OCc1c(COC(=O)NCC)c(-c2ccccc2)n2c1Cc1c(n(C)c3ccccc13)C2 | 0.23 | 10.5 | 5.19 |  | 9.13 | 
34 | COc1ccc(-c2c(CO)c(CO)c3n2Cc2c(c4ccccc4n2C)C3)cc1 | 1.3 |  |  |  |  | 
